The species entered for data set [1] is Rattus norvegicus. Kind of data set: Tested for inhibition of growth hormone (GH)release from primary cultures of male rat anterior pituitary cells. The class given is functional, cell-based. Particulars: Pituitary gland cell.
The target of data set [2] is Somatostatin receptor type 4 (Homo sapiens, UniProt P31391). Kind of data set: Tested for inhibition of radioligand binding to cloned somatostatin receptor hSSTR4.
For data set [3], the target named is Somatostatin receptor type 3 (Mus musculus, UniProt P30935). Kind of data set: Tested for inhibition of radioligand binding to cloned somatostatin receptor mSSTR3.
Data set [4] concerns the target Somatostatin receptor type 2 (Mus musculus, UniProt P30875). Kind of data set: Tested for inhibition of radioligand binding to cloned somatostatin receptor mSSTR2b.
For data set [5], the target named is T1, Somatostatin receptor type 5 (Rattus norvegicus, UniProt P30938).
T1 sequence (P30938 whole entry): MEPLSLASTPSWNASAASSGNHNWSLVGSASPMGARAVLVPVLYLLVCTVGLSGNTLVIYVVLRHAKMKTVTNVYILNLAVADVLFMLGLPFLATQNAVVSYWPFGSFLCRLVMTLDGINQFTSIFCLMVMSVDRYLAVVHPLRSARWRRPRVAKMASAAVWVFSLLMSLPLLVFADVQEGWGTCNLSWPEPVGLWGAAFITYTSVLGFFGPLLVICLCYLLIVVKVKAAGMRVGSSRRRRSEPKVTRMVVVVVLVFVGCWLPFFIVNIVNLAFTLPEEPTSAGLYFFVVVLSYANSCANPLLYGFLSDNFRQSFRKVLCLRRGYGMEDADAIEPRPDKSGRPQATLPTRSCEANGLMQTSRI
The experiment in a line: Tested for inhibition of radioligand binding to cloned somatostatin receptor rSSTR5.

Data set [6] addresses Somatostatin receptor type 5 (Homo sapiens, UniProt P35346). Kind of data set: Tested for inhibition of radioligand binding to cloned somatostatin receptor hSSTR5.
Data set [7] is described as follows: half-life of compound. Type of data set: ADME. A digest of the protocol:
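Aliquots taken at 5, 15, 30, 45, 60 and 90 min were quenched in ice-cold 1 M acetic acid and centrifuged. Remaining peptide was measured by microbore RP-HPLC at 216 nm against homogenate calibration. A pseudo-first-order exponential fit gave k, and half-life = 0.693/k.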

Bridge positions count the residues as written; N and C are the ends. Square brackets hold non-standard residues; d marks the D form. Peptide text beside a SMILES is read from it. * marks the point of attachment. Threoninol(2S,3R) = C[C@@H](O)[C@H](CO)N* Bounds are passed on as bounds.

Sequence of Somatostatin receptor type 2 (P30875 whole entry): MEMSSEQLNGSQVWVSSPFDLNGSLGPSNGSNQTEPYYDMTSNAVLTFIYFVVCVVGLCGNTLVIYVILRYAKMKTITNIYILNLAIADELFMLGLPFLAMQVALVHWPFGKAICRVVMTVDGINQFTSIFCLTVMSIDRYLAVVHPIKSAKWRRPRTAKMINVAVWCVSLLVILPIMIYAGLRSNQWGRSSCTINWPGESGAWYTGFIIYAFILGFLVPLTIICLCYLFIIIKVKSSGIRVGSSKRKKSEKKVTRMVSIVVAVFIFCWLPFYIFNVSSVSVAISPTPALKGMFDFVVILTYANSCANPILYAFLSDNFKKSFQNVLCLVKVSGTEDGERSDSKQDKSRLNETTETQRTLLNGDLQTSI
Sequence of Somatostatin receptor type 3 (P30935 whole entry): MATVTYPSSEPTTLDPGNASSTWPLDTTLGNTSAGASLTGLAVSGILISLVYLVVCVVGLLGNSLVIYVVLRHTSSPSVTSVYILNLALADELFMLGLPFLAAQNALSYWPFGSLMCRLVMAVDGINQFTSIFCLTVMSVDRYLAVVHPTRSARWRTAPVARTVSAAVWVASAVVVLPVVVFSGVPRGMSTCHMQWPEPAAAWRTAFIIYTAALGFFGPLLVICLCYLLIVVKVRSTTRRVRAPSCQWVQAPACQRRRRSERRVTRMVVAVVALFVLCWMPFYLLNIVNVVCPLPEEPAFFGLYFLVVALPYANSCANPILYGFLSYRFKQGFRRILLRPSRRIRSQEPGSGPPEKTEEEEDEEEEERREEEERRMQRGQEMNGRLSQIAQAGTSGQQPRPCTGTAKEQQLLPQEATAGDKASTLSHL
Sequence of Somatostatin receptor type 4 (P31391 whole entry): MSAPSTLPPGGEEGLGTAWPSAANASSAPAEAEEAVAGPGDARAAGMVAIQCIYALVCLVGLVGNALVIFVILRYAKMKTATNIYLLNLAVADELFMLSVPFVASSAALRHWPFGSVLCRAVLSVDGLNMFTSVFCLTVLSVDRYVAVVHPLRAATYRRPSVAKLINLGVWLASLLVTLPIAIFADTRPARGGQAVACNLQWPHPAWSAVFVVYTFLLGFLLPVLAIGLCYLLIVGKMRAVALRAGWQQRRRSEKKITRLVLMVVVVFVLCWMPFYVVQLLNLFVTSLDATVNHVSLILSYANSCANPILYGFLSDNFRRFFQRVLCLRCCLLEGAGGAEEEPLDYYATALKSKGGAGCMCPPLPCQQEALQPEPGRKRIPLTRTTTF
Sequence of Somatostatin receptor type 5 (Homo sapiens, UniProt P35346) (P35346 whole entry): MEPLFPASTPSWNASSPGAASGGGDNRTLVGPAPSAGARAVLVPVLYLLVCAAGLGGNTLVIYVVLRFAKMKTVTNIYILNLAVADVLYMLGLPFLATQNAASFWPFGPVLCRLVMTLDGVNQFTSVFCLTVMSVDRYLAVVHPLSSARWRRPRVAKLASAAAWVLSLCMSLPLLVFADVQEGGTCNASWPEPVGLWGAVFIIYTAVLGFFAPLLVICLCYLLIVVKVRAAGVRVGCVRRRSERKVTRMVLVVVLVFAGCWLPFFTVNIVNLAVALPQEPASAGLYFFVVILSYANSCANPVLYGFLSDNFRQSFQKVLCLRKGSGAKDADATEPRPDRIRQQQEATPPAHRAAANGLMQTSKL

As a reminder, the IC50 is the concentration needed to halve the response being measured. Low readings indicate greater potency in that assay, high ones weaker potency in that assay. In data set [1], `C[C@@H](O)[C@@H]1NC(=O)[C@H](CCCCN)NC(=O)[C@@H](Cc2c[nH]c3ccccc23)NC(=O)[C@H](Cc2ccccc2)NC(=O)[C@@H](N)CSC[C@@H](C(=O)O)NC1=O` [listing 1 of 2 here] had an IC50 above 1000 nM.

In the case of `C[C@@H](O)[C@@H]1NC(=O)[C@H](CCCCN)NC(=O)[C@@H](Cc2c[nH]c3ccccc23)NC(=O)[C@H](Cc2ccccc2)NC(=O)[C@@H](N)CSC[C@@H](C(=O)O)NC1=O` [listing 2 of 2 here], the half-inhibitory concentration (IC50) in data set [2], in data set [3] and in data set [4] was above 1000 nM in each case.

Turning to `C[C@@H](O)[C@H]1NC(=O)[C@H](CCCCN)NC(=O)[C@@H](Cc2c[nH]c3ccccc23)NC(=O)[C@H](Cc2ccccc2)NC(=O)[C@@H](N)CSC[C@H](C(=O)O)NC1=O`, the IC50 in data set [5] worked out at 500 nM.

In data set [4], `C[C@@H](O)[C@@H]1NC(=O)[C@H](CCCCN)NC(=O)[C@@H](Cc2c[nH]c3ccccc23)NC(=O)[C@H](Cc2ccccc2)NC(=O)[C@@H](NC(=O)[C@H](N)Cc2ccccc2)CSSC[C@@H](C(=O)O)NC1=O` showed an IC50 of 13.6 nM.

In the case of `C[C@@H](O)[C@H]1NC(=O)[C@H](CCCCN)NC(=O)[C@@H](Cc2c[nH]c3ccccc23)NC(=O)[C@H](Cc2ccccc2)NC(=O)[C@@H](NC(=O)[C@@H](N)Cc2ccccc2)CSSC[C@H](C(=O)O)NC1=O`, the IC50 in data set [2] and in data set [3] was above 1000 nM throughout.

In data set [6], `C[C@@H](O)[C@H](NC(=O)[C@@H]1CSC[C@H](NC(=O)[C@H](N)Cc2ccccc2)C(=O)N[C@@H](Cc2ccccc2)C(=O)N[C@H](Cc2c[nH]c3ccccc23)C(=O)N[C@@H](CCCCN)C(=O)N[C@@H]([C@@H](C)O)C(=O)N1)C(N)=O` [listing 1 of 2 here] showed an IC50 of 4.92 nM.

With `C[C@@H](O)[C@H](NC(=O)[C@@H]1CSC[C@H](NC(=O)[C@H](N)Cc2ccccc2)C(=O)N[C@@H](Cc2ccccc2)C(=O)N[C@H](Cc2c[nH]c3ccccc23)C(=O)N[C@@H](CCCCN)C(=O)N[C@@H]([C@@H](C)O)C(=O)N1)C(N)=O` [listing 2 of 2 here], the half-inhibitory concentration (IC50) is above 1000 nM in data set [2], above 1000 nM in data set [3] and 16.6 nM in data set [4].

Consider `C[C@@H](O)[C@H](NC(=O)[C@@H]1CSC[C@@H](NC(=O)[C@H](N)Cc2ccccc2)C(=O)N[C@H](Cc2ccccc2)C(=O)N[C@@H](Cc2c[nH]c3ccccc23)C(=O)N[C@H](CCCCN)C(=O)N[C@@H]([C@@H](C)O)C(=O)N1)C(N)=O`, for which half-maximal inhibition in data set [1] (IC50) required 70 nM.

As for `C[C@@H](O)[C@@H]1NC(=O)[C@H](CCCCN)NC(=O)[C@@H](Cc2c[nH]c3ccccc23)NC(=O)[C@H](Cc2ccccc2)NC(=O)[C@@H](NC(=O)[C@H](N)Cc2ccccc2)CSC[C@@H](C(=O)O)NC1=O`, the IC50 in data set [1], in data set [2], in data set [3] and in data set [4] was above 1000 nM in each case.

Usually half-life stands for how long it takes for the measured level to halve. In data set [7], `C[C@@H](O)[C@H](CO)NC(=O)[C@@H]1CSSC[C@H](NC(=O)[C@H](N)Cc2ccccc2)C(=O)N[C@@H](Cc2ccccc2)C(=O)N[C@H](Cc2c[nH]c3ccccc23)C(=O)N[C@@H](CCCCN)C(=O)N[C@@H]([C@@H](C)O)C(=O)N1` (H-[dF]CF[dW]KTC-{Threoninol(2S,3R)}; disulfide 2-7) showed a half-life of 12.5 h. For the same compound, the half-maximal inhibitory concentration (IC50) in data set [5] was 1.04 nM; in data set [1] it was 0.52 nM; in data set [3], 3 nM; in data set [4], 0.28 nM.

`C[C@H](N)C(=O)NCC(=O)N[C@H]1CSSC[C@@H](C(=O)O)NC(=O)[C@H](CO)NC(=O)[C@H]([C@@H](C)O)NC(=O)[C@H](Cc2ccccc2)NC(=O)[C@H]([C@@H](C)O)NC(=O)[C@H](CCCCN)NC(=O)[C@H](Cc2c[nH]c3ccccc23)NC(=O)[C@H](Cc2ccccc2)NC(=O)[C@H](Cc2ccccc2)NC(=O)[C@H](CC(N)=O)NC(=O)[C@H](CCCCN)NC1=O` [SOMATOSTATIN] registered an IC50 in data set [1] of 0.52 nM.

Source of the values: ChEMBL document CHEMBL1130347, “Lanthionine-somatostatin analogs: synthesis, characterization, biological activity, and enzymatic stability studies” (J Med Chem, 1997).
